Assay results taken from ChEMBL document CHEMBL4118021, “Studies of TAK1-centered polypharmacology with novel covalent TAK1 inhibitors” (Bioorg Med Chem, 2017).

How the values were obtained:
Format in all cases: cell-based
[1] = molecular target: Tyrosine-protein kinase CSK (Homo sapiens) (UniProt P41240); assay: Inhibition of CSK in human SKCO1 cells at 1 uM after 4 hrs using biotin labeled VSDFGLTKEASSTQDTGKLPVK probe by mass-spectrometric analysis relative to control
[2] = molecular target: Mitogen-activated protein kinase kinase kinase kinase 1 (Homo sapiens) (UniProt Q92918); assay: Inhibition of HPK1 in human SKCO1 cells at 1 uM after 4 hrs using biotin labeled DIKGANILINDAGEVR probe by mass-spectrometric analysis relative to control
Mitogen-activated protein kinase kinase kinase kinase 1 (Homo sapiens), sequence (Q92918 whole entry, looked up): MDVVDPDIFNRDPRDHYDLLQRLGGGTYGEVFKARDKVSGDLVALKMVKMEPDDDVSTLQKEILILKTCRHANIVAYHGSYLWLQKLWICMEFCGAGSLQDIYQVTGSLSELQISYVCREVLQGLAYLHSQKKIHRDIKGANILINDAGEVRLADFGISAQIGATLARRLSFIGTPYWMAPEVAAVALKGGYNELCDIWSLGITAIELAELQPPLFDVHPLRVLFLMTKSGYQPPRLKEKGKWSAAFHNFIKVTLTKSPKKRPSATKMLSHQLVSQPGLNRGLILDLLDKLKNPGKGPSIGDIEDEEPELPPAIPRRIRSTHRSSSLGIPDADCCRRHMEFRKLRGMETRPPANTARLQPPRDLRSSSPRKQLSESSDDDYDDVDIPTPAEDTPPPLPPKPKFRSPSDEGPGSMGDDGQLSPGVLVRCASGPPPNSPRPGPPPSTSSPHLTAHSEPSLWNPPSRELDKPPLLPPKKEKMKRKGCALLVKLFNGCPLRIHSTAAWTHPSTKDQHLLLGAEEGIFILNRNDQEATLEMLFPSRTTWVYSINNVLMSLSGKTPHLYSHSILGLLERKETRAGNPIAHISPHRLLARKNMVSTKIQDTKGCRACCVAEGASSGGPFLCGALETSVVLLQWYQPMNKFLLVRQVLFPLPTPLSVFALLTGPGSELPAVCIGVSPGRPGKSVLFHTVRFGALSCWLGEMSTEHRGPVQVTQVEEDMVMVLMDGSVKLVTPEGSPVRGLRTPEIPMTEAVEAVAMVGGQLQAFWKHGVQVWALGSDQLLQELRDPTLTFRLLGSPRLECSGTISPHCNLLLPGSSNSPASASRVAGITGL

[3] = molecular target: T1, Protein kinase C zeta type (Homo sapiens) (UniProt Q05513); assay: Inhibition of PKCz in human SKCO1 cells at 1 uM after 4 hrs using biotin labeled DLKLDNVLLDADGHIK probe by mass-spectrometric analysis relative to control
T1 sequence (whole entry): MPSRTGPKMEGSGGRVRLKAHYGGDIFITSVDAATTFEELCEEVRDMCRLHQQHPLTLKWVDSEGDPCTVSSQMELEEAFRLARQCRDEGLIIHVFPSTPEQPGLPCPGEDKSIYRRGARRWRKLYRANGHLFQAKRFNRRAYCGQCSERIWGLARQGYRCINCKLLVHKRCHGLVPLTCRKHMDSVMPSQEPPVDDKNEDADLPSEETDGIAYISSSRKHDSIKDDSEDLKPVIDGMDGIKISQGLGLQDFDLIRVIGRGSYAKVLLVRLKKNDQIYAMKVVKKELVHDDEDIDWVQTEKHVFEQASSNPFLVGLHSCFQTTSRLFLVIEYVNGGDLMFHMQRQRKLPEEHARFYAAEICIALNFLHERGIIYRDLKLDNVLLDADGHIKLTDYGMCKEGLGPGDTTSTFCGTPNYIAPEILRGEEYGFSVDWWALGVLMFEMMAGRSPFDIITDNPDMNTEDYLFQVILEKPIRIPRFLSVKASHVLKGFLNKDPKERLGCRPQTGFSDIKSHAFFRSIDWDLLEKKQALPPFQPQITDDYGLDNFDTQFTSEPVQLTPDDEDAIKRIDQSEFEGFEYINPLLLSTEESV
How it was run: (§1)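 Live SK-CO-1 cells exposed to compound at 1 μM or DMSO for 4 h (KiNativ). Lysates then labeled with lysine-reactive ATP/ADP-biotin probe, and probe-labeled kinase peptides quantified by mass spectrometry. Percent inhibition of probe-dependent recovery calculated relative to DMSO-treated cells.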

[4] = molecular target: T2, Serine/threonine-protein kinase TAO1 (Homo sapiens) (UniProt Q7L7X3); assay: Inhibition of TAO1 in human SKCO1 cells at 1 uM after 4 hrs using biotin labeled DIKAGNILLTEPGQVK probe by mass-spectrometric analysis relative to control; how it was run: as §1
T2 sequence (whole entry): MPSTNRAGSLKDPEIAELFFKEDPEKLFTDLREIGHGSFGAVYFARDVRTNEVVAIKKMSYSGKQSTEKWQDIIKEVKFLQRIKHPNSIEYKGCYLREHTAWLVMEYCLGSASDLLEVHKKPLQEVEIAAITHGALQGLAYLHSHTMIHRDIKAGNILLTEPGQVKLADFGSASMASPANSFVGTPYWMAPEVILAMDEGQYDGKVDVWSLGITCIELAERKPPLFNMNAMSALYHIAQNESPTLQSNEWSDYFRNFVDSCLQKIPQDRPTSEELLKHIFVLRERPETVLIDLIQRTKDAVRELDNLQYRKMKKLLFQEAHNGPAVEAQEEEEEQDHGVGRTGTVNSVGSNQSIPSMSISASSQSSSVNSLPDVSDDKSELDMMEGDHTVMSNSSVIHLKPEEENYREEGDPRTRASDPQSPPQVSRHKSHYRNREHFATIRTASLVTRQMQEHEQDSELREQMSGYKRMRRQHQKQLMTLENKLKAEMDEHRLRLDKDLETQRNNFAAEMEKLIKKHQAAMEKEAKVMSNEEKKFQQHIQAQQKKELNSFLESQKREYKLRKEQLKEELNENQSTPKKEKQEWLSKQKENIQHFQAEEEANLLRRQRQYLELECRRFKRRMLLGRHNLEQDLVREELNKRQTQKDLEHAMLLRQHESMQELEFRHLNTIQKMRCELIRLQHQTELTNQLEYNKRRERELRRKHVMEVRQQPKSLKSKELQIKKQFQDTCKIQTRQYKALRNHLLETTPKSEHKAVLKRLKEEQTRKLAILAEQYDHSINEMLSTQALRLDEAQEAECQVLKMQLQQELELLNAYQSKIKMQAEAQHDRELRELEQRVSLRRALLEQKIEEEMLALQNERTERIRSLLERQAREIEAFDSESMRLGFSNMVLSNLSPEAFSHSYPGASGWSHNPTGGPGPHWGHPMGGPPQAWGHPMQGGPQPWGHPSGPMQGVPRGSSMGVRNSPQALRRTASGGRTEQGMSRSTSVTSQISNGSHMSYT

[5] = molecular target: T3, Serine/threonine-protein kinase TAO3 (Homo sapiens) (UniProt Q9H2K8); assay: Inhibition of TAO3 in human SKCO1 cells at 1 uM after 4 hrs using biotin labeled DIKAGNILLTEPGQVK probe by mass-spectrometric analysis relative to control; how it was run: as §1
T3 sequence (whole entry): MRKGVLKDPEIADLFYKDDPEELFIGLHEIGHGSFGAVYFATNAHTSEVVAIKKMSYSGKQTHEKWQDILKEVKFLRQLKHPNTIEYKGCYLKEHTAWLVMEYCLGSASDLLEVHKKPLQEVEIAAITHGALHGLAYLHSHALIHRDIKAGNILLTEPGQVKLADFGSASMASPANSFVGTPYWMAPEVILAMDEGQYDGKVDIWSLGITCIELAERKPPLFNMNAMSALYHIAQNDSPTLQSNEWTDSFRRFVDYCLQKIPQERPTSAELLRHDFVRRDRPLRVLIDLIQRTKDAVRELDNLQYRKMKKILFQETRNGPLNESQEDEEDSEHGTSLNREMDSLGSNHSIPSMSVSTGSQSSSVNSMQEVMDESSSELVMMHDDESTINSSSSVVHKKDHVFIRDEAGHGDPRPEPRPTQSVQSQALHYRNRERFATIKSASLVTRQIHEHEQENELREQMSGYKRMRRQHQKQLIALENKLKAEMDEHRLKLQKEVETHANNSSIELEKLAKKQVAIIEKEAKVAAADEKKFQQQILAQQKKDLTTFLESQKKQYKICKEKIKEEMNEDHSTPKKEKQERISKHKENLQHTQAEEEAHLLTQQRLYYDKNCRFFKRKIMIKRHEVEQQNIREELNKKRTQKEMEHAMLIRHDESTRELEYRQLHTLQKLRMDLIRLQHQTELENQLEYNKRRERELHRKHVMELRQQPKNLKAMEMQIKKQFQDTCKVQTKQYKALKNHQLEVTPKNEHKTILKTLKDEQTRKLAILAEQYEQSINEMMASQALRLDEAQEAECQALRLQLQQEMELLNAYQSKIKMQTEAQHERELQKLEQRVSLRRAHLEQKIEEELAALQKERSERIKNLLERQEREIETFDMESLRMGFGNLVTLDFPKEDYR

[6] = molecular target: Mitogen-activated protein kinase kinase kinase 20 (Homo sapiens) (UniProt Q9NYL2); assay: Inhibition of ZAK in human SKCO1 cells at 1 uM after 4 hrs using biotin labeled WISQDKEVAVKK probe by mass-spectrometric analysis relative to control; how it was run: as §1
Mitogen-activated protein kinase kinase kinase 20 (Homo sapiens), sequence (Q9NYL2 2-800 limits assumed): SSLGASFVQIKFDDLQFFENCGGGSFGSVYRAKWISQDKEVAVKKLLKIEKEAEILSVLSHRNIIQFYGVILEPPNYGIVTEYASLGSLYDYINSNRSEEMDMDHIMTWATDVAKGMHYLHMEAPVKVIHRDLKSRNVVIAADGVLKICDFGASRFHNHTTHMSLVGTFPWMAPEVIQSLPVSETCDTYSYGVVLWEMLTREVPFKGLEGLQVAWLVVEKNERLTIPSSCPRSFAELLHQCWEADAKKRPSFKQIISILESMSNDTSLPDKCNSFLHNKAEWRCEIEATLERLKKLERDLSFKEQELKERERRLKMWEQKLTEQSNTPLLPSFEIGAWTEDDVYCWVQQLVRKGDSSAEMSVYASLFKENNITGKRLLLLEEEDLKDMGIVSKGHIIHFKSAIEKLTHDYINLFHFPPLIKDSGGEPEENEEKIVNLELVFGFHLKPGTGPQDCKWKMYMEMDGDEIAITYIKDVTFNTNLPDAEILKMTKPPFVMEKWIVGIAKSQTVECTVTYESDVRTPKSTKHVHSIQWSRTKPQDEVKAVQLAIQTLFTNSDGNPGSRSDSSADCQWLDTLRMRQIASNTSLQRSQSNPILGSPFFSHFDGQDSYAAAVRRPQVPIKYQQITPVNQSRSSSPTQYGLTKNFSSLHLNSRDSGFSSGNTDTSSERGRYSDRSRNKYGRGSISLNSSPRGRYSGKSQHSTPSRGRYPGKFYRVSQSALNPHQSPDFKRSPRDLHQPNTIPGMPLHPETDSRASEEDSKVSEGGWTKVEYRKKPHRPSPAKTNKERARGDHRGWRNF

Tyrosine-protein kinase CSK (Homo sapiens), sequence (P41240 2-450 limits assumed): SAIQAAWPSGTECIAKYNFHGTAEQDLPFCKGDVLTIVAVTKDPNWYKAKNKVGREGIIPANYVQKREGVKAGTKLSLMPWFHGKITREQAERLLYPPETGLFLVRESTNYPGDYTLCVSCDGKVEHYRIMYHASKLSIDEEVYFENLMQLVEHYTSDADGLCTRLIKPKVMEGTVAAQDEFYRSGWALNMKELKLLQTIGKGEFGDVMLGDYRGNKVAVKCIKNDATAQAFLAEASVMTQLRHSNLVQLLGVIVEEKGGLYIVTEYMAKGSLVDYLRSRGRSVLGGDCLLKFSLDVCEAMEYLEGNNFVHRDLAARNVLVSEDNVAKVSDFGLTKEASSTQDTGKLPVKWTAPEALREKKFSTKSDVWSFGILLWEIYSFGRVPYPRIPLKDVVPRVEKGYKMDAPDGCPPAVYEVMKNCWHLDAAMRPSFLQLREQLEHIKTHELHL

`C=CC(=O)Nc1ccccc1Nc1nc(Nc2ccc(N3CCN(C)CC3)cc2)ncc1Cl` was tested, and the inhibition [1] was -0.8%, the inhibition [2] was 34.9% and the inhibition [3] was 14.5%. It also gave an inhibition [4] of 13.1%, an inhibition [5] of 13.1% and an inhibition [6] of 26%.
`COc1cc(O)c2c(c1)/C=C/C[C@H](O)[C@H](O)C(=O)/C=C\C[C@H](C)OC2=O` was tested, and the inhibition [1] was -1.8%, the inhibition [2] was 77.3% and the inhibition [3] was 42.1%. For the same molecule, the inhibition [4] was 39.4%, the inhibition [5] was 39.4% and the inhibition [6] was 87.5%.
With `C=CC(=O)Nc1ccccc1Oc1nc(Nc2cnn(CCOC)c2)ncc1Cl` the inhibition [1] was 5.2%, the inhibition [2] was 72.6% and the inhibition [3] was 30%. The inhibition [4] was 9.6%, the inhibition [5] was 9.6% and the inhibition [6] was -9.2%.
